A selection: hits, their analogues and other compounds. The true share with any hit is near 3.2%.
rCAG binder: binders of r(CAG) RNA repeats, primary screen, biochemical, fluorescence | r(CAG) RNA repeat, TO-PRO-1 dye displacement fluorescence | inhibition, % at 3 µM | hit rate 1.3% among 370,000 | AID 651821, 2012;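 active means inhibition above the plate cutoff, the mean of all test compounds on that plate plus 3 SD, cut at about 35% in these data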;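 further: 0% = DMSO alone and 100% = 100 µM mitoxantrone as full dye displacement; higher means more dye released from RNA so lower well fluorescence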
PRMT1 inh: PRMT1 methyltransferase inhibitors, primary screen, biochemical, fluorescence polarization; Protein arginine N-methyltransferase 1 (Homo sapiens), Q99873; recombinant PRMT1, activity-based probe fluorescence polarization; inhibition, % at 2.79 µM; hit rate 1.3% among 370,000;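 active means inhibition above about 21% made by adding two undisclosed values, limit read from the data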
Target sequence (Q99873 whole entry, looked up): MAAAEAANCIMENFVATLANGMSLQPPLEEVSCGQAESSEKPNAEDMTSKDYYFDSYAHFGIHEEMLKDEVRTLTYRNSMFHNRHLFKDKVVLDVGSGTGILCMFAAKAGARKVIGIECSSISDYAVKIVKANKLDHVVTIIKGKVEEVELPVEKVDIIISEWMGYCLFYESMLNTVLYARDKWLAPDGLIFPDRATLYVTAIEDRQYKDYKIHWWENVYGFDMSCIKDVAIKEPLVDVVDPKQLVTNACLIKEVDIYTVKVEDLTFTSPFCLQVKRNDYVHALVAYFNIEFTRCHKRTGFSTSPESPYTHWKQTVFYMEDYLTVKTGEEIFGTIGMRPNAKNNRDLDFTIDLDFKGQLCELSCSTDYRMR
LEDGF integ inh: blockers of LEDGF/p75-dependent integrase strand transfer – biochemical, TR-FRET, high throughput, primary screen; HIV-1 integrase (with human LEDGF/p75); TR-FRET IN-LEDGF/p75 DNA integration, Eu/Cy5; inhibition, % at 3.7 µM; hit rate 0.64% among 370,000;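 active means inhibition above the screen-wide mean plus 3 SD, cut at about 13% in these data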;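 further: signal is the Cy5 over europium emission ratio at 671 and 618 nm; 0% = plate median of compound wells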
DAGLB inhibitor: DAGLB lipase inhibitors, primary screen, biochemical, fluorescence, HTS. AID 504411, 2011. hit rate 0.059% among 340,000. HEK293T DAGLB membrane lysate, EnzChek fluorogenic substrate. Diacylglycerol lipase-beta (Homo sapiens), Q8NCG7. inhibition, % at 5.17 µM; in the data active means inhibition above about 34%;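 further: 0% = enzyme with vehicle and 100% = wells lacking enzyme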
ABHD4 inh: ABHD4 inhibitors, primary screen, biochemical, fluorescence polarization, mouse | purified mABHD4, FP-Rh probe fluorescence polarization | inhibition, % at 8.92 µM | hit rate 0.54% among 370,000 | AID 720543, 2013;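 active means inhibition exceeding the mean over every tested compound plus 3 SD, cut at about 30% in these data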;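 further: 0% = plate median of compound wells and 100% = S159A mutant with DMSO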
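Assay system: wild-type mouse ABHD4 protein; compound: single nominal dose of 8.92 µM, 0.89% DMSO final; schedule: 45 min + 60 min at 25 °C; measured by: FP readout, ex 525 nm / em 598 nm; evaluation: % inhibition of FP-Rh probe binding versus controls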
HTRA1 inh: HTRA1 serine protease inhibitors, primary screen, biochemical, fluorescence polarization, HTS. Q92743. recombinant HTRA1, FP-rhodamine activity-based probe. inhibition, % at 5.96 µM. hit rate 0.5% among 340,000; in the data active means inhibition above about 36%;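 further: 0% = enzyme with DMSO and 100% = wells lacking enzyme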
PRMT1 inh conf: PRMT1 methyltransferase inhibitors, confirmation, biochemical, fluorescence polarization, triplicate; shares compounds with PRMT1 inh; recombinant His-PRMT1, activity-based probe fluorescence polarization; inhibition, % at 2.79 µM; hit rate 42% among 3,300;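 active means mean inhibition across replicates above the hit cutoff derived for the earlier primary screen, cut at about 22% in these data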
An asterisk follows results filed as active; x = no result shown.

SMILES | rCAG binder | PRMT1 inh | LEDGF integ inh | DAGLB inhibitor | ABHD4 inh | HTRA1 inh | PRMT1 inh conf
O=C(CN1CC[n+]2c(-c3cccs3)csc21)c1ccc(-c2ccccc2)cc1 | 1.2 | 31.6* | 0.3 | -4.5 | 10.7 | -5.0 | 39.9*
Cc1nc(Cl)cc(N/N=C/c2ccc(O)cc2O)n1 | 1.1 | 5.8 | -2.6 | 2.0 | -2.1 | 14.0 | x
C[n+]1c2n(c3ccccc31)N=C(c1ccc(Cl)cc1)CS2 | 5.3 | 39.9* | 1.3 | -1.7 | 0.4 | -4.2 | 17.6
Cc1cc(/C=C(\C#N)c2nc3ccccc3[nH]2)c(C)n1C | 10.0 | 28.1* | 2.1 | -0.4 | -5.7 | -4.2 | 19.4
O=C1NC(=S)SC1=C1CCCCCC1 | 9.2 | 32.2* | 5.0 | 5.5 | -3.7 | -4.5 | -0.3
COc1ccc(NS(=O)(=O)c2ccc3nc(COc4cccc5ccccc45)[nH]c3c2)cc1 | 18.7 | 2.6 | -0.6 | -1.9 | -92.9 | -78.1 | x
O=S(=O)(Nc1ccc(Cl)cc1)c1ccc(N2CCOCC2)c(NC(=S)NCCN2CCOCC2)c1 | 8.6 | 49.5* | -1.5 | 0.0 | -0.5 | -2.7 | 73.5*
O=c1[nH]c(-[n+]2ccccc2)c(/C=N/NC([S-])=Nc2ccccc2)s1 | -33.9 | 50.5* | -6.3 | -1.6 | 14.5 | 4.4 | 14.7
COc1ccc2nc(NNC(=O)COc3ccccc3)sc2c1 | 1.6 | -0.5 | -0.7 | 0.8 | 11.8 | 5.2 | x
Cc1ccc(N2C(=O)C3C4C=CC(CNC(=S)N5CCN(c6ccccn6)CC5)(O4)C3C2=O)cc1 (configuration not stated) | 10.6 | 56.7* | -0.4 | -6.0 | -3.9 | 3.1 | 47.8*
Cc1cc[n+](-c2[nH]c(=O)sc2/C=N/NC([S-])=Nc2ccccc2)cc1 | 1.1 | 67.3* | -1.9 | -2.9 | 23.0 | 18.8 | 28.7*
Cc1ccc(NC(=O)CSC(N)=O)cc1Cl | 2.6 | 28.4* | -1.4 | -26.0 | -0.5 | 0.3 | 89.2*
Cc1ccc(CC(=O)Nc2ccc([N+](=O)[O-])cc2C)cc1 | -1.8 | -1.1 | 6.5 | -8.4 | 4.1 | -4.8 | x
CCC(C)(C)n1nnnc1C(c1ccc2ncccc2c1)N1CCN(c2ccc(O)cc2)CC1 (configuration not stated) | 6.5 | 27.0* | -1.4 | 2.9 | 18.2 | 10.9 | 2.1
CC(C(=O)Nc1ncccn1)(c1ccccc1)c1ccccc1 | -3.7 | 0.2 | 5.5 | -2.7 | 5.5 | 1.8 | x
Cc1cccc(C(=O)N(Cc2nc3ccccc3c(=O)[nH]2)C2CCCC2)c1 | -5.6 | -3.2 | -2.4 | -2.4 | -2.5 | -7.9 | x
O=C(COc1ccc2c(c1)oc(=O)c1ccccc12)N[C@@H](Cc1ccccc1)C(=O)O | 34.2 | 13.1 | 0.1 | 0.3 | -9.0 | -2.7 | x
CCC(=O)N1CCC(C(=O)NC2CCCc3ccccc32)CC1 (configuration not stated) | -1.1 | 1.3 | 3.8 | x | -1.5 | x | x
Cc1ccc(C(c2nnnn2C2CCCCC2)N2CCc3ccccc32)cc1 (configuration not stated) | 5.8 | 0.6 | -5.2 | -10.6 | -8.5 | -14.2 | x
COC(=O)c1sc(-c2ccc(Cl)cc2)cc1NC(=O)CSCC(=O)O | 26.5 | -6.9 | 5.8 | 2.9 | -5.9 | -16.9 | x
CSc1nc(=S)cc(C)[nH]1 | -4.9 | 83.3* | -0.8 | -2.0 | 6.8 | -3.6 | 88.8*
Cc1ccc(C2CC2c2n[nH]c(=S)n2-c2ccc(Cl)cc2)cc1 (configuration not stated) | 11.9 | 26.7* | 2.9 | -0.7 | -2.6 | -3.3 | 11.0

Screens as filed in PubChem.
